ChEMBL document CHEMBL3797170, “A Grand Challenge: Unbiased Phenotypic Function of Metabolites from Jaspis splendens against Parkinson's Disease” (J Nat Prod, 2016)
Activity calls are given as the source filed them. No cut-off for these calls is given here.

How the values were obtained:
ONS [1] = experiment: Induction of phenotypic perturbation in human ONS cells assessed as decrease in lysosome marker at 10 uM after 24 hrs by lysotrack red DND-99 staining based assay relative to control; format: functional, cell-based
ONS [2] = experiment: Induction of phenotypic perturbation in human ONS cells assessed as increase in EEA1-associated early endosomes level in at 10 uM after 24 hrs by EEA1 staining based assay relative to control; format: functional, cell-based
ONS [3] = experiment: Induction of phenotypic perturbation in human ONS cells assessed as decrease in EEA1-associated early endosomes level in at 10 uM after 24 hrs by EEA1 staining based assay relative to control; format: functional, cell-based
Summary of the method: (§1)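 hONS cells from Parkinson's disease patient line C1 200 08 0013, 1350 cells/well in DMEM/F12 with 10% FBS, exposed to 10 μM compound (0.6% DMSO; DMSO alone as control) for 24 h at 37 °C, 5% CO2. Live stain with LysoTracker Red DND-99 (100 nM, 1 h), then PFA fixation, anti-EEA1 immunostaining, DAPI and CellMask. Imaged at 20×, six fields/well, per-cell features given as log2 ratio to DMSO.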

[4] = Cytotoxicity against human ONS cells derived from parkinsons disease patients assessed as alteration of nuclear parameters at 10 uM; format: cell-based
Summary of the method: (§2)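 Patient-derived hONS cells (Parkinson's line C1 200 08 0013), 1350 cells/well in DMEM/F12 + 10% FBS, exposed to 10 μM compound (0.6% DMSO final; DMSO 0.6% as negative control) for 24 h at 37 °C, 5% CO2. Plate 1: MitoTracker Orange 400 nM, fixed, anti-α-tubulin and anti-LC3b. Plate 2: LysoTracker Red 100 nM, anti-EEA1, CellMask. DAPI on all cells.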

[5] = Cytotoxicity against human ONS cells derived from parkinsons disease patients assessed as alteration of cellular parameters at 10 uM; format: cell-based; summary of the method: as §2
ONS [6] = experiment: Induction of phenotypic perturbation in human ONS cells assessed as decrease in autophagy markers level in at 10 uM after 24 hrs relative to control; format: functional, cell-based; summary of the method: as §2
ONS [7] = experiment: Induction of phenotypic perturbation in human ONS cells assessed as increase in LC3b marker at 10 uM after 24 hrs by LC3b staining based assay relative to control; format: functional, cell-based
Summary of the method: (§3)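 hONS patient cells (line C1 200 08 0013; 1350/well, DMEM/F12 plus 10% FBS) were given 10 μM compound in 0.6% DMSO, with DMSO as control, for 24 h at 37 °C. MitoTracker Orange CMTMRos (400 nM, 30 min) was applied live before 4% PFA fixation. Anti-α-tubulin and anti-LC3b immunofluorescence plus DAPI followed. High-content imaging used six images/well, with cell segmentation, and each feature was expressed as log2 ratio versus DMSO.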

ONS [8] = experiment: Induction of phenotypic perturbation in human ONS cells assessed as increase in lysosome marker at 10 uM after 24 hrs by lysotrack red DND-99 staining based assay relative to control; format: functional, cell-based; summary of the method: as §1
ONS [9] = experiment: Induction of phenotypic perturbation in human ONS cells assessed as increase in mitochondrial marker at 10 uM after 24 hrs by mitotracker orange staining based assay relative to control; format: functional, cell-based; summary of the method: as §3
[10] = biological target: Tubulin alpha (Homo sapiens) (UniProt P0DPH7+P68366+Q71U36+P68363+Q9BQE3+Q6PEY2+A6NHL2+Q9NY65); experiment: Induction of phenotypic perturbation in human ONS cells assessed as increase in apha tubulin marker at 10 uM after 24 hrs by alpha tubulin staining based assay relative to control; format: functional, cell-based; summary of the method: as §3

COc1cc2c3c(c(=O)oc2cc1O)NCCS3(=O)=O
Activity (ONS [1]): Active
Activity (ONS [2]): Active

NC(=O)c1c[nH]c2ncnc(N)c12
Activity (ONS [3]): Active

C/C1=C\[C@H](C)C[C@H](C)OC(=O)C[C@H](c2ccc(O)cc2)NC(=O)[C@@H](Cc2c(Br)[nH]c3ccccc23)N(C)C(=O)[C@H](C)NC(=O)[C@@H](C)C1 [JASPAMIDE]
Activity [4]: Toxic
Activity [5]: Toxic

N#Cc1cn([C@@H]2O[C@H](CO)[C@@H](O)[C@H]2O)c2ncnc(N)c12
Activity (ONS [3]): Active
Activity (ONS [6]): Active

Cc1cn([C@H]2C[C@H](O)[C@@H](CO)O2)c(=O)[nH]c1=O
Activity (ONS [3]): Active
Activity (ONS [6]): Active

CNc1nc2nccnc2c(=O)n1C
Activity (ONS [3]): Active
Activity (ONS [7]): Active
Activity (ONS [8]): Active
Activity (ONS [9]): Active
Activity [10]: Active

Nc1ncc2ncn([C@@H]3O[C@H](CO)[C@@H](O)[C@H]3O)c2n1
Activity (ONS [3]): Active
Activity (ONS [6]): Active

COC(=O)c1c[nH]c2ncnc(N)c12
Activity (ONS [3]): Active

O=C(NC(=O)c1c[nH]c2cc(Br)ccc12)c1c[nH]c2cc(Br)ccc12
Activity (ONS [3]): Active
Activity (ONS [7]): Active
Activity (ONS [8]): Active
Activity (ONS [9]): Active
Activity [10]: Active

N=C(N)c1c[nH]c2cc(Br)ccc12
Activity (ONS [3]): Active
Activity (ONS [7]): Active
Activity (ONS [8]): Active
Activity (ONS [9]): Active
Activity [10]: Active

CSc1c(CC(=O)O)[n+](C)cn1C
Activity (ONS [3]): Active
Activity (ONS [7]): Active
Activity (ONS [8]): Active
Activity (ONS [9]): Active
Activity [10]: Active

COC(=O)c1c[nH]c2cc(Br)ccc12
Activity (ONS [3]): Active

Nc1nc2c(ncn2[C@@H]2O[C@H](CO)[C@@H](O)[C@H]2O)c(=O)[nH]1
Activity (ONS [3]): Active
Activity (ONS [6]): Active

NC(=O)c1c[nH]c2cc(Br)ccc12
Activity (ONS [3]): Active
Activity (ONS [7]): Active
Activity (ONS [8]): Active
Activity (ONS [6]): Active
Activity (ONS [9]): Active
Activity [10]: Active

N#Cc1cn([C@@H]2O[C@H](CO)[C@@H](O)[C@H]2O)c2nc[nH]c(=O)c12
Activity (ONS [3]): Active
Activity (ONS [7]): Active
Activity (ONS [8]): Active
Activity (ONS [9]): Active
Activity [10]: Active

C=C1C[C@H](C)C(=O)N[C@@H](C)C(=O)N(C)[C@H](Cc2c(Br)[nH]c3ccccc23)C(=O)N[C@@H](c2ccc(O)cc2)CC(=O)O[C@@H](C)C[C@@H](C)C1=O [JASPLAKINOLIDE B]
Activity [4]: Toxic
Activity [5]: Toxic

C/C1=C\[C@H](C)C[C@H](C)OC(=O)C[C@H](c2ccc(O)c(Br)c2)NC(=O)[C@@H](Cc2c(Br)[nH]c3ccccc23)N(C)C(=O)[C@H](C)NC(=O)[C@@H](C)C1 [PIPESTELIDE A]
Activity [4]: Toxic
Activity [5]: Toxic

C/C(=C\[C@H](C)C[C@H](C)O)C[C@H](C)C(=O)N[C@@H](C)C(=O)N(C)[C@H](Cc1c(Br)[nH]c2ccccc12)C(=O)N[C@H](CC(=O)O)c1ccc(O)cc1 [JASPLAKINOLIDE Z1]
Activity (ONS [3]): Active
Activity (ONS [7]): Active
Activity (ONS [8]): Active
Activity (ONS [9]): Active
Activity [10]: Active
Activity [4]: Toxic
Activity [5]: Toxic

NCCc1c[nH]c2cc(Br)ccc12
Activity (ONS [3]): Active
Activity (ONS [6]): Active

NC(=O)c1cn([C@@H]2O[C@H](CO)[C@@H](O)[C@H]2O)c2ncnc(N)c12
Activity (ONS [3]): Active
Activity (ONS [6]): Active

COC(=O)c1cn([C@@H]2O[C@H](CO)[C@@H](O)[C@H]2O)c2ncnc(N)c12
Activity (ONS [3]): Active

N#Cc1c[nH]c2ncnc(N)c12
Activity (ONS [3]): Active

C[C@@H]1NC(=O)[C@@H](C)C/C=C/[C@H](C)C[C@H](C)OC(=O)C[C@H](c2ccc(O)cc2)NC(=O)[C@@H](Cc2c(Br)[nH]c3ccccc23)N(C)C1=O
Activity [4]: Toxic
Activity [5]: Toxic
